Data on three compounds can be found in PubChem BioAssay AID1943 (The Scripps Research Institute Molecular Screening Center, 2009).

The campaign covered roughly 1,600 compounds. About 500 (31%) were called active. The sample as a whole holds a higher share of actives than the screen did. Values without a mark were called inactive.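 Rule for the calls: active = inhibition above the mean of all tested compounds plus 3 SD, cutoff set per campaign (cut at about 36% in these data); inactive = the rest.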

For this assay, the system named is Hepatitis C virus NS3 helicase. The assay can be described thus: blockers of HCV NS3 DNA unwinding – biochemical, Cy5 molecular beacon fluorescence, triplicate, confirmation (AID 1943). As to conditions: at 10.9 µM, active compounds read high. An outline of the steps:
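Material: hepatitis C virus NS3 helicase fragment / Buffer or medium: MOPS pH 6.5 buffer with additives / Also added: Quenchable beacon DNA duplex and ATP / Schedule: 0 and 60 min reads at 25 °C / Technique: Cy5 fluorescence quenching by beacon hairpin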
Regarding `O=C1CC(=O)N(Cc2ccccc2)C(=O)N1CCCCCCN1C(=O)CC(=O)N(Cc2ccccc2)C1=O`, the inhibition was 55.3% (active).

In the case of `COc1ccc(N2C(=O)/C(=C/c3ccco3)C(=O)NC2=S)cc1`, the inhibition is 82% (active).

On to `CC(C)n1c(=O)c(C=Nc2ccc(Br)cc2)c(O)n(Cc2ccco2)c1=O`, for which the inhibition is 1.92%.
